ChEMBL document CHEMBL1255444, “In vitro antibacterial activities of JNJ-Q2, a new broad-spectrum fluoroquinolone” (Antimicrob Agents Chemother, 2010)
In brackets after ≈: the same amount, converted by molar mass.

Legend:
Format in all cases: functional
Staphylococcus aureus [1] = experiment: Antibacterial activity against Staphylococcus aureus […] by broth microdilution method
Summary of the method: (§1)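 CLSI M07-A7 broth microdilution MIC. Medium was cation-adjusted Mueller-Hinton broth. For S. pneumoniae it was Mueller-Hinton supplemented with 5% lysed horse blood. CLSI quality-control strains were included as appropriate.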

[2] = test system: Staphylococcus epidermidis; experiment: Antibacterial activity against methicillin-susceptible Staphylococcus epidermidis by broth microdilution method
Moraxella catarrhalis = experiment: Antibacterial activity against Moraxella catarrhalis by broth microdilution method
Summary of the method: (§2)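 MICs by CLSI M07-A7 broth microdilution in cation-adjusted Mueller-Hinton medium. For S. pneumoniae the medium was supplemented with 5% lysed horse blood. CLSI quality control strains were run alongside as appropriate.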

Klebsiella aerogenes = experiment: Antibacterial activity against Enterobacter aerogenes by broth microdilution method; summary of the method: as §2
Pseudomonas aeruginosa = experiment: Antibacterial activity against Pseudomonas aeruginosa ATCC 27853 by broth microdilution method; summary of the method: as §2
Streptococcus pneumoniae [3] = experiment: Ratio of Gemifloxacin MIC90 to compound MIC90 for ciprofloxacin-resistant Streptococcus pneumoniae
Streptococcus pneumoniae [4] = experiment: Antibacterial activity against Streptococcus pneumoniae isolate OC7189 assessed as log reduction in bacterial growth at 4 times MIC measured at 24 hrs by time-kill assay
Summary of the method: (§3)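 Drug was diluted from 50× stocks made in water or acidified water. Samples were taken at 6 and 24 h and serially diluted onto TSA-5% sheep blood plates. Plates were incubated 20–24 h at 37°C in 5% CO2 before counting CFU. Log10 titer change is given relative to the starting inoculum.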

Streptococcus pneumoniae [5] = experiment: Antibacterial activity against Streptococcus pneumoniae isolate OC6608 by broth microdilution method; summary of the method: as §1
Streptococcus pneumoniae [6] = experiment: Antibacterial activity against Streptococcus pneumoniae isolate OC6790 assessed as log reduction in bacterial growth at 2 times MIC measured at 24 hrs by time-kill assay; summary of the method: as §3
Streptococcus pneumoniae [7] = experiment: Antibacterial activity against Streptococcus pneumoniae isolate OC7348 assessed as log reduction in bacterial growth at 2 times MIC measured at 6 hrs by time-kill assay; summary of the method: as §3
Streptococcus pneumoniae [8] = experiment: Antibacterial activity against Streptococcus pneumoniae isolate OC7348 assessed as log reduction in bacterial growth at 2 times MIC measured at 24 hrs by time-kill assay; summary of the method: as §3
Streptococcus pneumoniae [9] = experiment: Antibacterial activity against Streptococcus pneumoniae isolate OC6585 by broth microdilution method; summary of the method: as §1
Streptococcus pneumoniae [10] = experiment: Antibacterial activity against Streptococcus pneumoniae isolate OC6585 assessed as log reduction in bacterial growth at 2 times MIC measured at 24 hrs by time-kill assay; summary of the method: as §3
Staphylococcus aureus [11] = experiment: Antibacterial activity against methicillin-resistant Staphylococcus aureus isolate OC11223 assessed as log reduction in bacterial growth at 4 times MIC measured at 24 hrs by time-kill assay
Summary of the method: (§4)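 Overnight MRSA cultures were diluted into fresh cation-adjusted Mueller-Hinton broth to about 5 × 10^6 CFU/ml. […] Samples were plated serially diluted on trypticase soy agar, and CFU were counted after 20-24 h at 37°C. Value is the log10 decrease at 24 h from the starting inoculum; detection limit 100 CFU.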

Staphylococcus aureus [12] = experiment: Antibacterial activity against methicillin-resistant Staphylococcus aureus isolate OC2838 assessed as log reduction in bacterial growth at 4 times MIC measured at 24 hrs by time-kill assay; summary of the method: as §4
Streptococcus pneumoniae [13] = experiment: Antibacterial activity against Streptococcus pneumoniae R6 by agar dilution method
Summary of the method: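 MICs for the resistance-selection studies were determined by CLSI agar dilution on Mueller-Hinton medium. For S. pneumoniae the medium was supplemented with 5% lysed horse blood. For MRSA fluctuation-assay strains an arithmetic agar dilution scheme was used for a more precise MIC.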

COc1c(N2CCC/C(=C(\F)CN)C2)c(F)cc2c(=O)c(C(=O)O)cn(C3CC3)c12 [ACORAFLOXACIN]
MIC50 (Staphylococcus aureus [1]): 0.12 µg/mL (≈ 0.286 µM)
MIC90 (Staphylococcus aureus [1]): 0.25 µg/mL (≈ 0.596 µM)
MIC50 [2]: 0.015 µg/mL (≈ 0.0358 µM)
MIC90 [2]: 0.015 µg/mL (≈ 0.0358 µM)
MIC (Moraxella catarrhalis): ≤ 0.015 µg/mL
MIC50 (Moraxella catarrhalis): ≤ 0.015 µg/mL
MIC90 (Moraxella catarrhalis): ≤ 0.015 µg/mL
MIC50 (Klebsiella aerogenes): 0.12 µg/mL (≈ 0.286 µM)
MIC90 (Klebsiella aerogenes): 0.25 µg/mL (≈ 0.596 µM)
MIC50 (Pseudomonas aeruginosa): 1 µg/mL (≈ 2.38 µM)
MIC90 (Pseudomonas aeruginosa): 2 µg/mL (≈ 4.77 µM)
Ratio (Streptococcus pneumoniae [3]): 9
deltalog10CFU/ml (Streptococcus pneumoniae [4]): 7.2
MIC (Streptococcus pneumoniae [5]): 0.06 µg/mL (≈ 0.143 µM)
deltalog10CFU/ml (Streptococcus pneumoniae [6]): 7.2
deltalog10CFU/ml (Streptococcus pneumoniae [7]): 3.8
deltalog10CFU/ml (Streptococcus pneumoniae [8]): 7
MIC (Streptococcus pneumoniae [9]): 0.25 µg/mL (≈ 0.596 µM)
deltalog10CFU/ml (Streptococcus pneumoniae [10]): 6.6
deltalog10CFU/ml (Staphylococcus aureus [11]): 3.9
deltalog10CFU/ml (Staphylococcus aureus [12]): 4.5
MIC (Streptococcus pneumoniae [13]): 0.015 µg/mL (≈ 0.0358 µM)
